Results on four molecules are retold here after ChEMBL document CHEMBL1153184, “Drug design and synthesis of a novel kappa opioid receptor agonist with an oxabicyclo[2.2.2]octane skeleton and its pharmacology” (Bioorg Med Chem Lett, 2010).

SMILES strings stand for the structures. pKi: −log10 of the molar value. Calls of active or inactive are those of the source. No cut-off for these calls is given here.

Test [1] in a line: Displacement of [3H]NTI from guinea pig forebrain delta opioid receptor. On the set-up: species or system Cavia porcellus. In a few lines:
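Radioligand competition binding in duplicate on guinea-pig brain homogenate. Cerebellum was used for κ and forebrain for μ and δ. The μ tracer was [³H]DAMGO, δ was [³H]NTI and κ was [³H]U-69,593. Affinity was expressed as Ki.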
Background: In a radioligand displacement assay an active substance lowers the binding of a labelled ligand.

The target of test [2] is Kappa-type opioid receptor (Cavia porcellus, UniProt P41144). Briefly: Displacement of [3H]U69593 from guinea pig cerebellum kappa opioid receptor. In kind it is tissue-based. The method in brief: (§1)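 Radioligand competition binding in duplicate on guinea-pig brain homogenate. Cerebellum was used for κ and forebrain for μ and δ. Affinity was expressed as Ki.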
Kappa-type opioid receptor, sequence (P41144 whole entry): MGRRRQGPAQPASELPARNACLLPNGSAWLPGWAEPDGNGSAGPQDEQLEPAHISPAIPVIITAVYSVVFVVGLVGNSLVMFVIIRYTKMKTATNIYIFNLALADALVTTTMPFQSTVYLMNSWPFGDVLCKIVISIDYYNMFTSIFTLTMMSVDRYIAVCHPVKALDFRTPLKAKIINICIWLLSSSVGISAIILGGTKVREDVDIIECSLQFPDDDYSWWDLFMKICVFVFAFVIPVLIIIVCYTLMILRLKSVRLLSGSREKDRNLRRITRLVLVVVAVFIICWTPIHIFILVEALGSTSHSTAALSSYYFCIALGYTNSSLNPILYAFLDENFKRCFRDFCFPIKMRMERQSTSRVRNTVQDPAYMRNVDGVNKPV
A further test deals with Mu-type opioid receptor (Cavia porcellus, UniProt P97266). Briefly: Displacement of [3H]DAMGO from guinea pig forebrain mu opioid receptor. The method in brief:
as §1

Test [3] relates to Mus musculus. Briefly: Antinociceptive activity in sc dosed mouse assessed as inhibition of acetic acid-induced writhing response at 0.03 mg/kg in presence of 20 mg/kg kappa opioid receptor antagonist nor-BNI. It counts as functional, organism-based. (An intraperitoneal irritant provokes the stretching counted in writhing tests.)
The test system of test [4] is Mus musculus. Briefly: Antinociceptive activity in sc dosed mouse assessed as inhibition of acetic acid-induced writhing response at 0.03 mg/kg in presence of 0.3 mg/kg mu opioid receptor antagonist naloxone. It counts as functional, organism-based.
In test [5] the test system is Mus musculus. Briefly: Antinociceptive activity in sc dosed mouse assessed as inhibition of acetic acid-induced writhing response at 0.03 mg/kg in presence of 3 mg/kg delta opioid receptor antagonist NTI. It counts as functional, organism-based.
For test [6], the system named is Mus musculus. Briefly: Antinociceptive activity in sc dosed mouse assessed as inhibition of acetic acid-induced writhing response. It counts as functional.

Mu-type opioid receptor, sequence (P97266 whole entry): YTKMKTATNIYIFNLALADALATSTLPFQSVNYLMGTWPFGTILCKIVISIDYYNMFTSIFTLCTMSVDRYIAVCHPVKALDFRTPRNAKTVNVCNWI

As a reminder, the pKi is −log10 of the Ki, conventionally taken in molar units. `O=C1CC[C@@]2(O)[C@H]3Cc4ccc(O)c5c4[C@@]2(CCN3CC2CC2)[C@H]1O5` [NALTREXONE]: the pKi in test [1] is 7.68.
With `CN(C(=O)/C=C/c1ccco1)[C@@H]1CC[C@@]2(O)[C@H]3Cc4ccc(O)c5c4[C@@]2(CCN3CC2CC2)[C@H]1O5`, the pKi in test [1] was 7.02; in test [2] it was 9.65; at Mu-type opioid receptor, 9.24.
By ED50 is commonly meant the dose at which the effect has come halfway, by size or by number of responders. As for `O=C(Nc1ccccc1)[C@H]1O[C@@]23CC[C@]1(O)[C@@H]1Oc4c(O)ccc5c4[C@@]12CCN(CC1CC1)[C@@H]3C5`, the pKi was 8.56 in test [1], 9.95 in test [2] and 9.67 at Mu-type opioid receptor. Further, the outcome in the test on Mus musculus [3] was inactive. For the same molecule, the result in the test on Mus musculus [4] and with Mus musculus [5] was Active. The Activity result in the test with Mus musculus [6] is “Dose-dependent effect”. The ED50 in the test with Mus musculus [6] was 6.3 µg/kg.
`O=C(Nc1ccccc1)[C@@H]1O[C@@]23CC[C@@]1(O)[C@@H]1Oc4c(O)ccc5c4[C@@]12CCN(CC1CC1)[C@@H]3C5`: the pKi was 8.49 in test [1], 9.82 in test [2] and 9.69 at Mu-type opioid receptor.
